Results as given in paper PMC6176901 (ChemMedChem, 2018).

Columns and labels:
[1] = system: GMII (human Golgi α-mannosidase II); conditions: ref 9a, cited from earlier work
[2] = cited from earlier work
[3] = target: LMan (human lysosomal α-mannosidase); conditions: read-out: LMan IC50 (in LManII column); ref 9a; cited from earlier work
[4] = system: cancer and non-malignant cell lines; assay: Cytotoxic MTS assay, statements over several cell lines; type: cell-based; conditions: read-out: cytotoxicity, range over sensitive lines
How it was run: (§1)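 Human lines grown in DMEM/RPMI 1640 with 10% fetal calf serum; CEM-DNR and K562-TAX sublines selected in rising daunorubicin or paclitaxel. Seeded at 25000–35000 cells/mL in 384-well plates; DMSO solutions added at time zero; 72 h at 37 °C, 5% CO2. MTS added for 1–4 h; OD at 490 nm. Survival versus control wells; IC50 from dose-response curves. Technical duplicates, ≥3 biological replicates.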

hERManI = conditions: read-out: Ki for hERManI (in AspMan column); cited from earlier work
Cytotoxic MTS assay, BJ = type: cell-based; conditions: human, BJ cells (non-malignant fibroblasts)
How it was run: as §1

[5] = system: U2OS (Human Bone Osteosarcoma Epithelial Cells); assay: Cytotoxic MTS assay, U2OS; type: cell-based; conditions: 72 h, read-out: Cytotoxic activity IC50, U2OS
How it was run: as §1

[6] = system: A549 (human lung adenocarcinoma); assay: Cytotoxic MTS assay, A549; type: cell-based; conditions: A549, 72 h, read-out: Cytotoxic activity IC50, A549
How it was run: as §1

[7] = Cytotoxic MTS assay, MRC-5; type: cell-based; conditions: human, MRC-5 cells (non-malignant lung fibroblasts)
How it was run: as §1

[8] = system: CEM-DNR (T-lymphoblastic leukemia, daunorubicin resistant); assay: Cytotoxic MTS assay, CEM-DNR; type: cell-based; conditions: Homo sapiens, 72 h, read-out: Cytotoxic activity IC50, CEM-DNR
How it was run: as §1

[9] = system: K562 (acute myeloid leukemia); assay: Cytotoxic MTS assay, K562; type: cell-based
How it was run: as §1

[10] = system: K562-TAX (acute myeloid leukemia, overexpressing the P-glycoprotein); assay: Cytotoxic MTS assay, K562-TAX; type: cell-based; conditions: 72 h, read-out: Cytotoxic activity IC50, K562-TAX
How it was run: as §1

[11] = system: CCRF-CEM (T-lymphoblastic leukemia); assay: Cytotoxic MTS assay, CCRF-CEM; type: cell-based; conditions: Homo sapiens, 72 h, read-out: Cytotoxic activity IC50, CCRF-CEM
How it was run: as §1

| Compound | Selectivity index, LMan/GMII [1] | pKa ligand, Water pH=7, calculated by Sladek et al. [2] | IC50 ([1]; read-out: GMII IC50 (in GMIIb column)) | IC50 [3] | IC50 [4] | Ki (hERManI) | IC50 at 72 h (Cytotoxic MTS assay, BJ) | IC50 [5] | IC50 [6] | IC50 at 72 h [7] | IC50 [8] | IC50 ([9]; Homo sapiens, K562, 72 h, read-out: Cytotoxic activity IC50, K562) | K562 inhibition, in words ([9]; non-resistant K562) | IC50 [10] | IC50 [11] |
| --- | --- | --- | --- | --- | --- | --- | --- | --- | --- | --- | --- | --- | --- | --- | --- |
| OC[C@@H](O)[C@@H]1[C@H](O)[C@H](O)CN1Cc1ccccc1 [Compound 25] | 2 |  |  |  |  |  |  |  |  |  |  |  |  |  |  |
| OC[C@@H](O)[C@H]1NC[C@@H](O)[C@H]1O [Compound 24, 1,4-dideoxy-1,4-imino-D-mannitol] |  | 6.6 | 100 µM | 13 µM |  |  |  |  |  |  |  |  |  |  |  |
| O[C@H]1[C@H]2[C@H](O)CCCN2C[C@H]1O [Compound 1, (1S,2R,8R,8aR)-trihydroxy-indolizidine] |  | 7.8 |  |  | 110 to 140 µM | > 10000 µM | > 200 µM | > 200 µM | > 200 µM | > 200 µM | 132 ± 20 µM | > 200 µM | did not inhibit | 137 ± 13 µM | 113 ± 12 µM |
